Source: ChEMBL document CHEMBL4732060, “Cytotoxic triterpenoid-safirinium conjugates target the endoplasmic reticulum” (Eur J Med Chem, 2021)
Active and inactive are the calls of the source. The calls are words filed in the database; no cut-off is given here.

Tests used:
[1] = Drug uptake in human A-375 cells measured after 24 hrs by fluorescence imaging analysis; assay type: ADME, cell-based; settings: a-375, 24 h
Method in brief: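 Fluorescence imaging of cells after a prolonged 24 h incubation with compound, to judge entry into the cells.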

MCF7 [2] = test: Cytotoxicity against human MCF7 cells assessed as reduction in cell viability measured after 72 hrs by SRB assay; assay type: functional, cell-based; settings: MCF7, 72 h
A2780 [3] = test: Cytotoxicity against human A2780 cells assessed as reduction in cell viability measured after 72 hrs by SRB assay; assay type: functional, cell-based; settings: A2780, 72 h
A-375 [4] = test: Cytotoxicity against human A-375 cells assessed as reduction in cell viability upto 30 uM measured after 72 hrs by SRB assay; assay type: functional, cell-based; settings: dose microM <=30, time 72.0 hrs
Method in brief: (§1)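 Sulforhodamine B assay on human tumour lines A375 (epithelial melanoma), HT29 (colorectal adenocarcinoma), MCF-7 (breast adenocarcinoma), A2780 (ovarian carcinoma) and FaDu (squamous cell carcinoma). Non-malignant NIH 3T3 (mouse fibroblasts) and HEK293 (human embryonic kidney) cells were also tested. EC50 values are given as mean ± standard mean error.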

FaDu [5] = test: Cytotoxicity against human FaDu cells assessed as reduction in cell viability upto 30 uM measured after 72 hrs by SRB assay; assay type: functional, cell-based; settings: dose microM <=30, time 72.0 hrs; method in brief: as §1
NIH3T3 [6] = test: Cytotoxicity against mouse NIH3T3 cells assessed as reduction in cell viability measured after 72 hrs by SRB assay; assay type: cell-based; settings: NIH3T3, 72 h; method in brief: as §1
A-375 [7] = test: Cytotoxicity against human A-375 cells assessed as reduction in cell viability measured after 72 hrs by SRB assay; assay type: functional, cell-based; settings: A-375, 72 h
HT-29 [8] = test: Cytotoxicity against human HT-29 cells assessed as reduction in cell viability measured after 72 hrs by SRB assay; assay type: functional, cell-based; settings: HT-29, 72 h
A2780 [9] = test: Cytotoxicity against human A2780 cells assessed as reduction in cell viability upto 30 uM measured after 72 hrs by SRB assay; assay type: functional, cell-based; settings: dose microM <=30, time 72.0 hrs; method in brief: as §1
FaDu [10] = test: Cytotoxicity against human FaDu cells assessed as reduction in cell viability measured after 72 hrs by SRB assay; assay type: functional, cell-based
HEK293 [11] = test: Cytotoxicity against human HEK293 cells assessed as reduction in cell viability upto 30 uM measured after 72 hrs by SRB assay; assay type: cell-based; settings: hek293, 72 h; method in brief: as §1
MCF7 [12] = test: Cytotoxicity against human MCF7 cells assessed as reduction in cell viability upto 30 uM measured after 72 hrs by SRB assay; assay type: functional, cell-based; settings: dose microM <=30, time 72.0 hrs; method in brief: as §1
HT-29 [13] = test: Cytotoxicity against human HT-29 cells assessed as reduction in cell viability upto 30 uM measured after 72 hrs by SRB assay; assay type: functional, cell-based; settings: dose microM <=30, time 72.0 hrs; method in brief: as §1
NIH3T3 [14] = test: Cytotoxicity against mouse NIH3T3 cells assessed as reduction in cell viability upto 30 uM measured after 72 hrs by SRB assay; assay type: cell-based; settings: nih3t3, 72 h; method in brief: as §1
HEK293 [15] = test: Cytotoxicity against human HEK293 cells assessed as reduction in cell viability measured after 72 hrs by SRB assay; assay type: ADME, cell-based; settings: HEK293, 72 h

Row | Drug uptake [1] | SMILES | EC50 (MCF7 [2]) | EC50 (A2780 [3]) | Activity (A-375 [4]) | Activity (FaDu [5]) | EC50 (NIH3T3 [6]) | EC50 (A-375 [7]) | EC50 (HT-29 [8]) | Activity (A2780 [9]) | EC50 (FaDu [10]) | Activity (HEK293 [11]) | Activity (MCF7 [12]) | Activity (HT-29 [13]) | Activity (NIH3T3 [14]) | EC50 (HEK293 [15])
1 | Not Active | CC1=CC(C)=C(C(=O)[O-])C2=N[N+]3(CCOCC3)CN12 | > 30 µM | > 30 µM | inactive | inactive | > 30 µM | > 30 µM | > 30 µM | inactive | > 30 µM | Non-Toxic | inactive | inactive | Non-Toxic | 
2 |  | CCN(CC)c1ccc2c(-c3ccccc3C(=O)O)c3ccc(=[N+](CC)CC)cc-3oc2c1 [RHODAMINE] | > 30 µM | > 30 µM |  |  | > 30 µM | > 30 µM | > 30 µM |  | > 30 µM |  |  |  |  | > 30 µM
3 | Not Active | CC1=CC(C)=C(C(=O)[O-])C2=N[N+](C)(C)CN12 | > 30 µM | > 30 µM | inactive | inactive | > 30 µM | > 30 µM | > 30 µM | inactive | > 30 µM | Non-Toxic | inactive | inactive | Non-Toxic | 
4 |  | CC[N+]1(CC)CN2C(=N1)C(C(=O)N1CCN(C(=O)[C@]34CC[C@@H](C(C)=O)[C@@H]3C3=CC[C@@H]5[C@@]6(C)CC[C@H](OC(C)=O)C(C)(C)[C@@H]6CC[C@@]5(C)[C@]3(C)CC4)CC1)=Cc1ccccc12 | 13.2 µM | 10.9 µM |  |  | 3 µM | 15 µM | 22.2 µM |  | 13.3 µM |  |  |  |  | 
5 | Not Active | CC1=CC(C)=C(C(=O)[O-])C2=N[N+]3(CCCCC3)CN12 | > 30 µM | > 30 µM | inactive | inactive | > 30 µM | > 30 µM | > 30 µM | inactive | > 30 µM | Non-Toxic | inactive | inactive | Non-Toxic | 
6 |  | C=C(C)[C@@H]1CC[C@]2(C(=O)N3CCN(C(=O)C4=C(C)C=C(C)N5C[N+](CC)(CC)N=C45)CC3)CC[C@]3(C)[C@H](CC[C@@H]4[C@@]5(C)CC[C@H](OC(C)=O)C(C)(C)[C@@H]5CC[C@]43C)[C@@H]12 | 26.3 µM | 21.6 µM |  |  | 22.4 µM | 26.2 µM | > 30 µM |  | > 30 µM |  |  |  |  | 
7 |  | CC[N+]1(CC)CN2C(=N1)C(C(=O)NCCNC(=O)[C@]13CCC(C)(C)C[C@H]1C1=CC[C@@H]4[C@@]5(C)CC[C@H](OC(C)=O)C(C)(C)[C@@H]5CC[C@@]4(C)[C@]1(C)CC3)=Cc1ccccc12 | 21.8 µM | 24.2 µM |  |  | 28.5 µM | 19 µM | 25 µM |  | 27.1 µM |  |  |  |  | 
8 |  | CC[N+]1(CC)CN2C(=N1)C(C(=O)N1CCN(C(=O)[C@]34CC[C@@H](C)[C@H](C)[C@H]3C3=CC[C@@H]5[C@@]6(C)CC[C@H](OC(C)=O)C(C)(C)[C@@H]6CC[C@@]5(C)[C@]3(C)CC4)CC1)=Cc1ccccc12 | 10.2 µM | 9 µM |  |  | > 30 µM | 21.4 µM | > 30 µM |  | 18.3 µM |  |  |  |  | 
9 | Not Active | CC1=CC(C)=C(C(=O)[O-])C2=N[N+]3(CCN(C)CC3)CN12 | > 30 µM | > 30 µM | inactive | inactive | > 30 µM | > 30 µM | > 30 µM | inactive | > 30 µM | Non-Toxic | inactive | inactive | Non-Toxic | 
10 |  | COc1cccc2c1C(=O)c1c(O)c3c(c(O)c1C2=O)C[C@@](O)(C(=O)CO)C[C@@H]3O[C@H]1C[C@H](N)[C@H](O)[C@H](C)O1 [DOXORUBICIN] | 1.1 µM | 0.01 µM |  |  | 0.4 µM |  | 0.9 µM |  |  |  |  |  |  | 
11 |  | CC[N+]1(CC)CN2C(=N1)C(C(=O)NCCNC(=O)[C@]13CC[C@@H](C)[C@H](C)[C@H]1C1=CC[C@@H]4[C@@]5(C)CC[C@H](OC(C)=O)C(C)(C)[C@@H]5CC[C@@]4(C)[C@]1(C)CC3)=Cc1ccccc12 | 11.7 µM | 11.2 µM |  |  | 3.6 µM | 13.8 µM | 22.1 µM |  | 10.2 µM |  |  |  |  | 
12 |  | C=C(C)[C@@H]1CC[C@]2(C(=O)N3CCN(C(=O)C4=Cc5ccccc5N5C[N+](CC)(CC)N=C45)CC3)CC[C@]3(C)C(=CC[C@@H]4[C@@]5(C)CC[C@H](OC(C)=O)C(C)(C)[C@@H]5CC[C@]43C)[C@H]12 | 18.1 µM | 14.1 µM |  |  | > 30 µM | 20.8 µM | 27 µM |  | 28.2 µM |  |  |  |  | 16.5 µM
13 | Not Active | CC[N+]1(CC)CN2C(C)=CC(C)=C(C(=O)[O-])C2=N1 | > 30 µM | > 30 µM | inactive | inactive | > 30 µM | > 30 µM | > 30 µM | inactive | > 30 µM | Non-Toxic | inactive | inactive | Non-Toxic | 
14 |  | C=C(C)[C@@H]1CC[C@]2(C(=O)N3CCN(C(=O)C4=C(C)C=C(C)N5C[N+](CCCCCCCCCCCC)(CCCCCCCCCCCC)N=C45)CC3)CC[C@]3(C)[C@H](CC[C@@H]4[C@@]5(C)CC[C@H](OC(C)=O)C(C)(C)[C@@H]5CC[C@]43C)[C@@H]12 | 15.7 µM | 11 µM |  |  | > 30 µM | 16.8 µM | 24.9 µM |  | 10.7 µM |  |  |  |  | 13.3 µM
15 | Not Active | CCCCCCCC[N+]1(CCCCCCCC)CN2C(C)=CC(C)=C(C(=O)[O-])C2=N1 | > 30 µM | > 30 µM | inactive | inactive | > 30 µM | > 30 µM | > 30 µM | inactive | > 30 µM | Non-Toxic | inactive | inactive | Non-Toxic | 
16 | Not Active | CCCCCCCCCCCC[N+]1(CCCCCCCCCCCC)CN2C(C)=CC(C)=C(C(=O)[O-])C2=N1 | > 30 µM | > 30 µM | inactive | inactive | > 30 µM | > 30 µM | > 30 µM | inactive | > 30 µM | Non-Toxic | inactive | inactive | Non-Toxic | 
17 |  | CC[N+]1(CC)CN2C(=N1)C(C(=O)NCCNC(=O)[C@]13CC[C@@H](C(C)=O)[C@@H]1C1=CC[C@@H]4[C@@]5(C)CC[C@H](OC(C)=O)C(C)(C)[C@@H]5CC[C@@]4(C)[C@]1(C)CC3)=Cc1ccccc12 | 15.7 µM | 20.8 µM |  |  | 21.3 µM | 16.6 µM | > 30 µM |  | 16.1 µM |  |  |  |  | 
18 | Not Active | CCCCCC[N+]1(CCCCCC)CN2C(C)=CC(C)=C(C(=O)[O-])C2=N1 | > 30 µM | > 30 µM | inactive | inactive | > 30 µM | > 30 µM | > 30 µM | inactive | > 30 µM | Non-Toxic | inactive | inactive | Non-Toxic | 
19 | Not Active | CC1=CC(C)=C(C(=O)[O-])C2=N[N+]3(CCCC3)CN12 | > 30 µM | > 30 µM | inactive | inactive | > 30 µM | > 30 µM | > 30 µM | inactive | > 30 µM | Non-Toxic | inactive | inactive | Non-Toxic | 
20 |  | CC[N+]1(CC)CN2C(=N1)C(C(=O)N1CCN(C(=O)[C@]34CCC(C)(C)C[C@H]3C3=CC[C@@H]5[C@@]6(C)CC[C@H](OC(C)=O)C(C)(C)[C@@H]6CC[C@@]5(C)[C@]3(C)CC4)CC1)=Cc1ccccc12 | 19.8 µM | 21.4 µM |  |  | 18.4 µM | 21.4 µM | 26.2 µM |  | 18.1 µM |  |  |  |  | 

Row | SMILES | Drug uptake [1] | EC50 (MCF7 [2]) | EC50 (A2780 [3]) | Activity (A-375 [4]) | Activity (FaDu [5]) | EC50 (NIH3T3 [6]) | EC50 (A-375 [7]) | EC50 (HT-29 [8]) | Activity (A2780 [9]) | EC50 (FaDu [10]) | Activity (HEK293 [11]) | Activity (MCF7 [12]) | Activity (HT-29 [13]) | Activity (NIH3T3 [14]) | EC50 (HEK293 [15])
21 | CC[N+]1(CC)CN2C(=N1)C(C(=O)[O-])=Cc1ccccc12 | Not Active |  |  |  |  |  |  |  |  |  |  |  |  |  | 
